Reference: publication PMC11830134 (BioImpacts : BI, 2023)
“And” between values parts separate entries of the source, which are not always exact repeats. Identical values can stand only once.

Key:
[1] = cited from earlier work
[2] = equilibrium zone, water; cited from earlier work
[3] = Surface tension and critical micelle concentration, Du Noüy ring method; format: physicochemical; conditions: aqueous, 25±0.5 °C; mean ± SD, n=3
Outline: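 Aqueous solutions freshly made at twice the predicted solubility as starting concentration. Du Noüy platinum ring force tensiometer, 25±0.5 °C; ring fully immersed, then slowly lifted, and force at detachment converted to surface tension. Static-zone surface tension compared with deionized water. Triplicate measurements.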

[4] = Short-term stability of aqueous solutions; format: physicochemical; conditions: aqueous solutions at −20, 4, 25 and 37 °C, compared with fresh samples
Outline: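 Test peptide aqueous solutions at set concentrations, held at −20, 4, 25 and 37 °C for 72 h. Then quantified by ESI triple-quad MS in flow-injection mode (direct infusion from autosampler). Expressed relative to fresh samples of the same initial concentration.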

[5] = Ex-vivo skin permeation, Franz diffusion cells; format: in vitro ADME, Sprague-Dawley rats; conditions: for Residual drug in the donor phase / Flux / Permeated drug through the skin: rat skin, mean ± SD, n=3; for Residual drug in the donor phase: after 48h; for Flux / Permeated drug through the skin: saturated solution donor; for Flux: 37 °C; for Flux / Unrecovered/ trapped drug: 48h; for Permeated drug through the skin: over 48h; for Unrecovered/ trapped drug: total applied minus permeated and donor-recovered amounts
Outline: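 Full-thickness abdominal skin from ~8-week male Sprague-Dawley rats (220-250 g), taken after isoflurane anaesthesia, mounted in upright Franz cells (2.0 cm2). Donor: peptide at saturated solubility, set from predicted logS. Receptor: 5 mL 10% (v/v) hydroethanolic solution, 37±0.5 °C, 300 rpm, 48 h. 1 mL sampled at 1-48 h with replacement, stored -20 °C, quantified by ESI-MS flow injection. Flux from permeated amount versus time.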

[6] = cited from earlier work; remark: listed apart in the source

Compound | logP [1] | experimental surface tension [2] | CMC [3] | stability range in the aqueous medium after 72 hours [4] | Residual drug in the donor phase [5] | Flux [5] | Permeated drug through the skin [5] | Unrecovered/ trapped drug [5] | accumulation in the epidermis [6]
lysine-threonine-threonine-lysine-serine [KTTKS] | -3.54 | 69.00±2.7 mN/m |  |  |  |  |  |  | 
CCCCCCCCCCCCCCCC(=O)N[C@@H](CCCCN)C(=O)N[C@H](C(=O)O)[C@@H](C)O [Compound C16-KT, reference compound] |  |  | 1.89 ± 0.44 mg/L | 93.2-104.2% | 4.197±1.308% | 0.001±0.000 µg/cm^2 /h | 2.6% and 2.628±0.368% | ≈93% | 
CCCCCCCCCCCC(=O)N[C@@H](CCCCN)C(=O)N[C@H](C(=O)O)[C@@H](C)O [Compound C12-KT] |  |  | 15.31 ± 0.05 mg/L | 96.2-101.8% | 21.49±7.454% | 0.016±0.006 µg/cm^2 /h | 0.5% and 0.499±0.070% | ≈78% | 
C[C@@H](O)[C@H](NC(=O)[C@@H](N)CCCCN)C(=O)O [KT, lysine-threonine, reference compound] |  |  |  | 99.7-100.3% | 97.7% and 97.73±1.688% | 0.003±0.000 µg/cm^2 /h | 0.004% and 0.004±0.001% |  | 
CCCCCCCCCC(=O)N[C@@H](CCCCN)C(=O)N[C@H](C(=O)O)[C@@H](C)O [Compound C10-KT] |  |  | 42.24 ± 0.06 mg/L | 96.6-103.7% | 55.23±3.377% | 0.032±0.009 µg/cm^2 /h | 2.3% and 2.314±1.087% | ≈42% | 
CCCCCCCC(=O)N[C@@H](CCCCN)C(=O)N[C@H](C(=O)O)[C@@H](C)O [Compound C8-KT] |  |  | 194.95 ± 0.05 mg/L | 98.9-101.6% | 21.29±3.851% | 1.084±0.085 µg/cm^2 /h | 33.2% and 33.24±9.562% | ≈ 34% | 
Pal-KTTKS | 3.72 | 50.3±0.40 mN/m |  |  |  |  |  |  | 48%
